# Source: PubChem BioAssay
# Apaf-1 inh = blocks human Apaf-1 apoptosome activity | O14727 | reconstituted apoptosome caspase-3 activity, DEVD-Rh110 fluorescence | inhibition, % at 20 µM | hit rate 0.71% among 330,000; active = inhibition of at least 40% at 20 µM
# Target sequence (O14727 whole entry, looked up): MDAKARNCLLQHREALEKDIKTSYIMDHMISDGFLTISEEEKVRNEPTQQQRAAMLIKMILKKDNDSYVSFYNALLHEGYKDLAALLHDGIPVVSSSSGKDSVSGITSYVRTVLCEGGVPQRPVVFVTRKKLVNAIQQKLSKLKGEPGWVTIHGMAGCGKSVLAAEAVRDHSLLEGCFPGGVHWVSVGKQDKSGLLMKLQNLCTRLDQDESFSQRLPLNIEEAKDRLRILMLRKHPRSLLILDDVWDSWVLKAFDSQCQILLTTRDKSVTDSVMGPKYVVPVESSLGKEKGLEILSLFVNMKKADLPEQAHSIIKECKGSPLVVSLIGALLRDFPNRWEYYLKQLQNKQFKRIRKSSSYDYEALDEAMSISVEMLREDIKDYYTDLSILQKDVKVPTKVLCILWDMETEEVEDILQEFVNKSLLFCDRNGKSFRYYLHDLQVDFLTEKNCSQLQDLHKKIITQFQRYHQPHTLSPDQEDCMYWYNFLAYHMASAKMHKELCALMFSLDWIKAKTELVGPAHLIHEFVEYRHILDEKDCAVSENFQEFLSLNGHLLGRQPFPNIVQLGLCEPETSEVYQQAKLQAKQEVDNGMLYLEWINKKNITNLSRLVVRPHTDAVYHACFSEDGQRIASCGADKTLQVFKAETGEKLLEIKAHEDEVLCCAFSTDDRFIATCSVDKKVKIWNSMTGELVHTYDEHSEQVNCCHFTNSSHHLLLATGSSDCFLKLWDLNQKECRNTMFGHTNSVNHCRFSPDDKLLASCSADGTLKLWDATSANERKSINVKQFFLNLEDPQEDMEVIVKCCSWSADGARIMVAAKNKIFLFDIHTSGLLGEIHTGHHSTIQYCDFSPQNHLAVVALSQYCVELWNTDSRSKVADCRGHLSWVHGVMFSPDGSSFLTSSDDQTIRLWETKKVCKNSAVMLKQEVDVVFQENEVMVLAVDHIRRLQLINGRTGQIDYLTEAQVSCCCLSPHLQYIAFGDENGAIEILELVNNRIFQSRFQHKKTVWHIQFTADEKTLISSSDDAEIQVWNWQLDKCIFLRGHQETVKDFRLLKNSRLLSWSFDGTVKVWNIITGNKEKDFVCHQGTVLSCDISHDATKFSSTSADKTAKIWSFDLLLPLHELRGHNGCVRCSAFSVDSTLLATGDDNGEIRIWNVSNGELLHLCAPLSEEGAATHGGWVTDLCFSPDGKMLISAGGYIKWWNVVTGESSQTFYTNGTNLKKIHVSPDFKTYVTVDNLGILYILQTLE
#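 Assay system – apoptosome proteins · Medium – Hepes buffer, pH 7.5 · Also added – cytochrome c with DEVD-Rh110 · Timing – 30 min compound preincubation, 50 min activation, room temperature · Detection – Rh110 fluorescence, excitation 480 nm, emission 540 nm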
# PAD4 FP inh = inhibitors of human PAD4; inhibition, % at 6.36 µM; recombinant PAD4, RCA probe fluorescence polarization; hit rate 0.41% among 330,000; Q9UM07;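 active = percent inhibition above a cutoff equal to the mean of all tested compounds plus 3 SD, cut at about 15% in these data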
# TCR CD3 inh = inhibitors of human TCR-CD3 interaction; TAMRA-labeled TCR probe fluorescence, biochemical; AID 651800; inhibition, % at 9.4 µM; hit rate 0.37% among 360,000;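 note: recombinant mutant TCR 2C K166C tagged with TAMRA read by polarization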
# SIAE inh = inhibitors of human sialic acid acetylesterase SIAE; Q9HAT2; hit rate 0.69% among 370,000; SIAE FP-Rh probe binding, fluorescence polarization; inhibition, % at 9.66 µM;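 active = inhibition above a cutoff: mean of compounds within the control limits plus 3 SD of those, cut at about 17% in these data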
# GSTO1 inh = GSTO1 inhibition, counter-screen for RBBP9 inhibitors. P78417. recombinant GSTO1, activity-based probe fluorescence polarization. inhibition, % at 5.96 µM. hit rate 1.1% among 300,000. AID 1974;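 active = inhibition above the campaign mean inhibition plus 3 SD, cut at about 35% in these data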
# TDP2 absorb = blocks human TDP2 phosphodiesterase activity; O95551; recombinant TDP2, T5PNP hydrolysis, p-nitrophenol absorbance 415 nm; inhibition, % at 12.8 µM; hit rate 0.34% among 370,000; AID 720702;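 active = inhibition above the mean of all tested compounds plus 3 SD, set per campaign, cut at about 25% in these data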
#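 Test system: Human TDP2 enzyme | Reagent: 5 mM T5PNP | Compound dosing: 12.8 µM single point, 1% DMSO | Incubation: Enzyme reaction with compound for 2 h at 37 °C | Technique: p-Nitrophenol epi absorbance | Read-out: % inhibition relative to enzyme-containing and enzyme-free wells | Benchmarks: High control without enzyme, low control DMSO plus TDP2 | Replicates: Singlicate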
# PAD4 FP conf = PAD4 (human) inhibition, confirmed; shares compounds with PAD4 FP inh; inhibition, % at 6.36 µM; recombinant PAD4, RCA probe fluorescence polarization; hit rate 28% among 1,200;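 active = mean inhibition across replicates above the hit cutoff set by the earlier primary screen, cut at about 15% in these data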;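 note: inhibitors block active-site labeling by the probe so polarization falls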
# Apaf-1 inh conf2 = confirmation of Apaf-1 inhibitors | reconstituted apoptosome, caspase-3 DEVD-Rh110 fluorescence | inhibition, % at 20 µM | hit rate 25% among 1,800 | shares compounds with Apaf-1 inh;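 active = mean inhibition of at least 40% at 20 µM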
# Rh110 interf inh = Rh110 signal interference in Apaf-1 inhibitor counter-screen. Rh110 fluorescence interference, quenched caspase reaction. 1,800 tested, under 10 active. AID 504615. activation (fluorescence interference), % at 20 µM. shares compounds with Apaf-1 inh;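 active = signal rise of 40% or more at 20 µM, treated as a fluorescence artifact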
# BSA probe FL = BSA probe counter-screen for TCR-CD3 inhibitors; hit rate 10% among 1,200; inhibition, % at 9.4 µM; TAMRA-labeled BSA probe fluorescence counterscreen; shares compounds with TCR CD3 inh; in the data active = inhibition above about 23%
# TCR-CD3 inh conf = TCR-CD3 interaction inhibition, confirmation; AID 652036; inhibition, % at 9.4 µM; shares compounds with TCR CD3 inh; hit rate 48% among 1,200; TAMRA-labeled TCR probe fluorescence binding assay
# SIAE confirm = human SIAE inhibition, confirmation; shares compounds with SIAE inh; hit rate 13% among 2,300; inhibition, % at 9.66 µM; SIAE FP-Rh activity-based probe, fluorescence polarization;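 active = mean inhibition of the replicates above the hit cutoff set in the primary screen, cut at about 17% in these data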;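 note: inhibitors lower polarization as more probe stays unbound to SIAE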
# Hits are given with their value; – = inactive; · = no result shown. The list is not random: actives were taken first. Their share in the collection is about 2.4%. Cut-off read from the data, not from the text of the source, unless noted: active = inhibition above about 19%; inactive = the rest.
SMILES,Apaf-1 inh,PAD4 FP inh,TCR CD3 inh,SIAE inh,GSTO1 inh,TDP2 absorb,PAD4 FP conf,SIAE confirm,others
Cc1cc2nc3c(=O)[nH]c(=S)[nH]c3nc2cc1NC(=O)C(F)(F)F,–,41,70,21,–,–,39,–,BSA probe FL=–;TCR-CD3 inh conf=–
Cc1cc2cc(CNS(=O)(=O)c3ccccc3)ccc2n1C,61,18,50,17,–,–,–,–,Apaf-1 inh conf2=–;Rh110 interf inh=–;BSA probe FL=–;TCR-CD3 inh conf=–
Cc1cc2c(c(=O)o1)C(c1ccc([N+](=O)[O-])o1)C(C#N)=C(N)O2 (stereo not drawn),–,27,38,23,–,–,–,–,BSA probe FL=–;TCR-CD3 inh conf=–
COc1ccc(/C(O)=C2/C(=O)C(=O)N(CCN(C)C)C2c2ccccn2)cc1OC (stereo not drawn),–,–,–,–,–,–,·,·,
CC1(OC(=O)c2ccco2)C(=O)C=C2C=C(C3CC3)OC=C2C1=O (stereo not drawn),–,20,57,24,–,–,–,–,BSA probe FL=56;TCR-CD3 inh conf=37
Cc1cc2cc(CNC(=O)c3ccc(S(=O)(=O)N4CCCCC4)cc3)ccc2n1C,53,31,85,35,–,–,–,–,Apaf-1 inh conf2=–;Rh110 interf inh=–
C/C(=N\OC(=O)c1ccc(F)cc1)c1sc(-c2ccccc2)nc1C,–,–,–,–,–,–,·,·,
O=c1ccc2c(-c3ccccc3)c3ccc(O)cc3oc-2c1,–,29,–,36,–,–,63,36,
CN1CCN(CC(=O)NN2CC(=O)N(c3ccc(F)cc3)CC2=O)CC1,–,–,–,–,–,–,·,·,
O=C(C1COc2ccccc2O1)N1CCCC1 (stereo not drawn),–,–,–,–,–,–,·,·,
O=C(NCCCN1CCOCC1)c1ccc(/C=C2\Oc3ccccc3N(Cc3ccccc3F)C2=O)cc1,–,–,–,–,–,–,·,·,
CCOc1ccc(NC(=S)Nc2cccc3cnccc23)cc1,96,–,–,–,–,–,·,·,Apaf-1 inh conf2=–;Rh110 interf inh=–
CC(C)(C)C(=O)N1CCN(c2nc3ccccc3s2)CC1,–,–,–,–,–,–,·,·,
CC/C(=C\C(=O)c1ccncc1)Nc1ccc(O)cc1,–,77,51,22,–,–,–,–,
CSc1nsc(/C=C/Nc2ccc(O)cc2C)c1C#N,–,29,27,43,69,–,–,21,BSA probe FL=–;TCR-CD3 inh conf=–
CN(CCOc1ccccc1)CC(=O)Nc1ccc(Cl)cc1[N+](=O)[O-],–,–,–,–,–,–,·,·,
COc1cc2c(cc1O)CC[n+]1cc3c(OC)c(OC)ccc3cc1-2,–,–,–,–,–,–,·,·,
COc1ccc2ccccc2c1C(O)c1nccn1C (stereo not drawn),41,26,79,57,36,–,39,43,Apaf-1 inh conf2=–;Rh110 interf inh=–;BSA probe FL=–;TCR-CD3 inh conf=–
Cc1nn(C(C)C(=O)NCc2cccs2)c(=O)c2nn(-c3ccccc3)c(C)c12 (stereo not drawn),–,–,–,–,–,–,·,·,
O=C(O)CN1C(=O)c2ccc(C(=O)c3ccccc3)cc2C1=O,–,–,–,–,–,–,·,·,
Cc1c(N=Cc2c(O)n(C3CCCCC3)c(=O)[nH]c2=O)c(=O)n(-c2ccccc2)n1C,–,–,–,–,–,–,·,·,
Cc1c(NC(=O)CSc2ncnc3ccccc23)c(=O)n(-c2ccccc2)n1C,–,–,–,–,–,–,·,·,
C#CCOCCOCCOCCNc1nc(N2CCN(C(=O)CCCCCCCCCCNC(=O)[C@@H](CCSC)n3cc(CCO)nn3)CC2)nc(N2CCN(C(=O)CCCCCCCCCCNC(=O)[C@H](CCC(=O)O)n3cc(CCCCCN)nn3)CC2)n1,61.6,–,·,·,–,·,·,·,Apaf-1 inh conf2=–;Rh110 interf inh=–
Cc1c(CCOC(=O)CC23CC4CC(CC(C4)C2)C3)sc[n+]1CC(=O)c1ccc(Br)cc1,49.3,–,–,–,–,–,·,·,Apaf-1 inh conf2=–;Rh110 interf inh=–
CCn1c(SCC(=O)NCC2CCCO2)nc2c(c1=O)SC(C)C2 (stereo not drawn),–,–,–,–,–,–,·,·,
SMILES,Apaf-1 inh,PAD4 FP inh,TCR CD3 inh,SIAE inh,GSTO1 inh,TDP2 absorb,PAD4 FP conf,SIAE confirm,others
COc1cccc2cc(-c3nc4ccccc4o3)c(=O)oc12,–,–,–,–,–,–,·,·,
CN1CCS/C1=C/C=C1/SC(=S)N(Cc2ccccc2)C1=O,·,49,–,22,–,–,–,22,
CCN1CCc2c(sc(NC(=O)c3ccc(C(=O)c4ccccc4)cc3)c2C(N)=O)C1,43.6,–,–,–,–,–,·,·,Apaf-1 inh conf2=–;Rh110 interf inh=–
O=C1CCCC(O)=C1N=Nc1c(Cl)cc(Cl)cc1Cl,–,36,–,21,–,–,–,–,
CCn1c(CSc2n[nH]c(N)n2)nc2cc(C(=O)O)ccc21,–,51,94,36,–,–,58,31,BSA probe FL=137;TCR-CD3 inh conf=97
CCn1c(CSc2nnc(-c3ccncc3)n2CCOC)nc2cc(C(=O)O)ccc21,–,48,32,19,–,–,58,38,BSA probe FL=160;TCR-CD3 inh conf=109
CCOC(=O)c1c(C)[nH]c(C)c1S(=O)(=O)N1CCN(c2cccc(C)c2)C(C)C1 (stereo not drawn),–,–,–,–,–,–,·,·,
COc1ccc(O)c(C2(O)C(=O)c3ccccc3C2=O)c1,–,–,–,–,–,–,·,·,
Cc1nn(-c2cccc(Cl)c2)c2c1C(c1ccncc1)C(C#N)=C(N)O2 (stereo not drawn),–,34,–,20,–,–,–,–,
CCOC(=O)c1cc2c(=O)c3cc(C)ccc3oc2nc1C,–,–,·,·,–,·,·,·,
CCOC(=O)c1nn(-c2ccccc2)c2nnc(Cc3ccc(Cl)cc3)c(=O)n12,–,–,–,–,–,–,·,·,
Cc1ccc(-c2ccccc2NC(=O)CS(=O)CC(=O)Nc2ccc(C)c(Cl)c2)o1 (stereo not drawn),–,113,85,45,–,–,–,–,BSA probe FL=–;TCR-CD3 inh conf=–
O=C(OC12CCCN(C1)/C(=C/c1ccccc1)C2)C1CCCCC1 (stereo not drawn),·,·,·,–,·,–,·,·,
COc1ccccc1NC(=O)c1nc[nH]c1C(=O)Nc1ccccc1OC,94.5,–,–,–,–,–,·,·,Apaf-1 inh conf2=–;Rh110 interf inh=–
Cn1c(=O)c(N)c2c3c(c(Br)ccc31)C(=O)c1ccccc1-2,–,106,32,28,–,–,126,25,BSA probe FL=–;TCR-CD3 inh conf=23
CS(=O)(=O)Nc1ccc(C(=O)NC2CC3CCC2C3)cc1 (stereo not drawn),–,–,–,–,–,–,·,·,
CN(C)c1cccc2c1c(NC(=O)c1ccc(F)cc1)nn2C,91.9,–,–,–,–,–,·,·,Apaf-1 inh conf2=–;Rh110 interf inh=–
